Assays:
TRPC4 = target: T1, TRPC4 (Mus musculus, UniProt Q9QUQ5); assay: Carbachol-induced Sr2+ entry in TRPC4-overexpressing HEK293 cells; type: cell-based; conditions: read-out: IC50 of Cch-induced Sr2+ entry; Cch 100 nM, Sr2+ 3 mM
T1 sequence (Q9QUQ5 1-890 isoform Q9QUQ5-2): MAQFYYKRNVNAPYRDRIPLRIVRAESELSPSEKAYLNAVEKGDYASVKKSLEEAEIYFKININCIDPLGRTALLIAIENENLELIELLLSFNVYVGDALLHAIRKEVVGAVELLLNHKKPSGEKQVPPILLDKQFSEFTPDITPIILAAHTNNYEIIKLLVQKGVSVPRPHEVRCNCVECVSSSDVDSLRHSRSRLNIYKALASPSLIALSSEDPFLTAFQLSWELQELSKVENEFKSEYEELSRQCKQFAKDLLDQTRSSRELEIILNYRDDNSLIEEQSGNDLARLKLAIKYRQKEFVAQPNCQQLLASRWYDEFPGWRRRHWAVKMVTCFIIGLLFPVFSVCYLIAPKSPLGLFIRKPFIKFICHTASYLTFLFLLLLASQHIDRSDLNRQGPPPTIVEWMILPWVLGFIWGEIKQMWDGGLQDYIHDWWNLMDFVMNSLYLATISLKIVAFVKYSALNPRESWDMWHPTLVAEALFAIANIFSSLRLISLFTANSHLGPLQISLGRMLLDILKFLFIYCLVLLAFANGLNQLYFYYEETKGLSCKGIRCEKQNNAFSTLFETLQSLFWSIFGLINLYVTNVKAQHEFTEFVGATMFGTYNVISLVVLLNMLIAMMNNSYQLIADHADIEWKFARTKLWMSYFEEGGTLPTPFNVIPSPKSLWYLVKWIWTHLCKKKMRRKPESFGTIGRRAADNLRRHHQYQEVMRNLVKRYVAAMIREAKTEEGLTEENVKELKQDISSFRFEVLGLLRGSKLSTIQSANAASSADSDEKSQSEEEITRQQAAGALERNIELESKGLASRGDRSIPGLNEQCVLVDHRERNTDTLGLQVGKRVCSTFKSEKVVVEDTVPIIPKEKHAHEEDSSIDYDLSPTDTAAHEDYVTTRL
Outline: (§1)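 HEK293 cells were electroporated with GFP-tagged TRPC4, TRPC5 or TRPC7, plated after 24 h and cultured 48 h under selection; only high-GFP cells were analysed. Coverslip cells were loaded with Fura2 (2 µM) and treated with carbachol (100 nM) plus test compound (0 to 100 µM). Entry was measured after adding Sr²⁺ (3 mM), read as the 340/380 ratio; n = 3 to 5.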

murine BMSMCs [1] = assay: Pit assay on osteo-assay surface plates, murine BMSMC-derived osteoclasts; type: cell-based, mouse; conditions: ELP-004 100 nM
Outline: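 Murine BMSMC osteoclasts were grown on synthetic bone-mimetic surface plates with ±test compound (100 nM), fed every 3–5 days, and assayed on days 7, 14 and 21. Cells were removed with 10% bleach (5 min). Matrix was stained with 1% silver nitrate under UV for 20–45 min, treated with 2.5% sodium thiosulphate and dehydrated in ethanol. Average size of 10–30 pits was measured.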

TRPC7 = target: T2, TRPC7 (Homo sapiens, UniProt Q9HCX4); assay: Carbachol-induced Sr2+ entry in TRPC7-overexpressing HEK293 cells; type: cell-based; conditions: read-out: IC50 of Cch-induced Sr2+ entry; Cch 100 nM, Sr2+ 3 mM
T2 sequence (Q9HCX4 1-862): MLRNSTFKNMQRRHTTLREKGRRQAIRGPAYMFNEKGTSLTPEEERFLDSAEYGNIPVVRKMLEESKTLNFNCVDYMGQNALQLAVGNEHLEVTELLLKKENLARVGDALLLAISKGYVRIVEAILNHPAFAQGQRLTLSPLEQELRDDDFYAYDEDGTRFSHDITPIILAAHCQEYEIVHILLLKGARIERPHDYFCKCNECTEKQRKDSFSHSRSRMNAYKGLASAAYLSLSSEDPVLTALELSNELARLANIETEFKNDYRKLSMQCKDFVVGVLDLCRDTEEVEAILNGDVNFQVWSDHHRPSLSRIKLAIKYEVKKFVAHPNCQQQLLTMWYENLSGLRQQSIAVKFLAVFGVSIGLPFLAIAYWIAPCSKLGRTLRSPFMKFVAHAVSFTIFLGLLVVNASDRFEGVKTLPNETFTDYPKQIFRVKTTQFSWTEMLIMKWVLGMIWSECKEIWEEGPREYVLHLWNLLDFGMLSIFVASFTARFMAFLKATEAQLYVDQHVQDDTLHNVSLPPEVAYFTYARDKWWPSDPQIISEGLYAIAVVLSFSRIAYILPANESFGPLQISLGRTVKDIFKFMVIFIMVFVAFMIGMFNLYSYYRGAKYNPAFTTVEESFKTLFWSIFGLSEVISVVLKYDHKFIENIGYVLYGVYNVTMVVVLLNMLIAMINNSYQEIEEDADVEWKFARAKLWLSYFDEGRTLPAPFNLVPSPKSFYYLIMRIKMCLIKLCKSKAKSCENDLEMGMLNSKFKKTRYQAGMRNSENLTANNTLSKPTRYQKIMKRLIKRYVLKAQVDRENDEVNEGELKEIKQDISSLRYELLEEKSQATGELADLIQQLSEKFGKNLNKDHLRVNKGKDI
Outline: as §1

STIM1/Orai1 = STIM1/Orai1 (Homo sapiens, UniProt Q13586); assay: Store-operated Ca2+ entry; type: cell-based; conditions: Tg 2 μM, 1 mM Ca2+, ELP-004 0 to 1 mM
Outline: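 STIM1–YFP was electroporated into HEK293 cells, which were selected with puromycin (5 µg/ml) and cloned for highest YFP. Orai1–CFP was then added, followed by G418 selection and cloning for highest YFP/CFP and screening for SOCE. Fura2-loaded cells (2 µM, 30 min, RT) were held 10 min in Ca²⁺-free pH 7.2 buffer with thapsigargin (2 µM) and test compound. After baseline, 1 mM Ca²⁺ was added; the read-out was the 340/380 ratio.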

murine BMSMCs [2] = assay: qPCR of osteoclast markers in murine BMSMC-derived osteoclasts; type: cell-based, mouse
Outline: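 Murine osteoclasts were cultured in mCSF (50 ng/ml) with RANKL (1 or 100 ng/ml) and, where indicated, LTB4 (50 nM) or TNFα (2 ng/ml) and test compound (100 nM), for up to 14 days. Cells were pelleted and RNA was extracted. Then 250 ng RNA was DNase-treated (ezDNase) and reverse-transcribed with Superscript IV for qPCR.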

STIM1/Orai1, sequence (Q13586 23-685, species assumed): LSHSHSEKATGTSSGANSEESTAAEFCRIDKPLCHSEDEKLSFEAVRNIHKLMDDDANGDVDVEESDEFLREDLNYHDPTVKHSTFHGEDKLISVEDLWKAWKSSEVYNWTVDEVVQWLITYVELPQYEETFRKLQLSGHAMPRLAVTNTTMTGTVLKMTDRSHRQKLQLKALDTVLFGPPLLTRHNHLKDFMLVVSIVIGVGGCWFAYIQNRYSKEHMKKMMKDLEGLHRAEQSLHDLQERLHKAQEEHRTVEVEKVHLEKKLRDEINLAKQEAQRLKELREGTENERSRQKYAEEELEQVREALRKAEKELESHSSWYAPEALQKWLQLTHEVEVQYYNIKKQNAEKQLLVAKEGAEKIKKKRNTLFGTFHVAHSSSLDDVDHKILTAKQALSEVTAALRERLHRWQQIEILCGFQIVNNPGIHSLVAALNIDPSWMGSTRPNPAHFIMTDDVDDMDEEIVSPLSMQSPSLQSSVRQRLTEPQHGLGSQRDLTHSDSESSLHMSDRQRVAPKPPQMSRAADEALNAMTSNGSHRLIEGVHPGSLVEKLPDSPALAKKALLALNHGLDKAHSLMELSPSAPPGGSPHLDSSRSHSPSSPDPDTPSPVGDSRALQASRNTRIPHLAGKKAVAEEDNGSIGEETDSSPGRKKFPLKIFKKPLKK

Q: With `CCC(=O)N(C)c1ccc(Cl)c(Cl)c1` [ELP-004] as the compound, how does the IC50 (TRPC4) read?
A: 172 nM

Q: And the “effect on matrix degradation” value (murine BMSMCs [1]; LTB4/RANKL)?
A: potent inhibition

Q: What about the “effect on pit formation (matrix degradation)” value (murine BMSMCs [1]; RANKL (100 ng/ml)) of the same compound?
A: significant ELP-004–induced inhibition observed on day 21

Q: And the “effect on matrix degradation” value (murine BMSMCs [1]; TNFα/RANKL)?
A: completely abolished

Q: And the IC50 (TRPC7)?
A: 22.8 nM

Q: What about the “effect on STIM1/Orai1-mediated Ca2+ entry” value (STIM1/Orai1) of the same compound?
A: largely unaffected

Q: And the “changes in LTB4-induced expression of other osteoclast markers” value (murine BMSMCs [2]; LTB4/RANKL, ELP-004 100 nM)?
A: no significant changes

Q: What about the “effect on LTB4-induced increase in DC-STAMP expression” value (murine BMSMCs [2]; LTB4/RANKL, ELP-004 100 nM) of the same compound?
A: no effect

Q: What about the “effect on LTB4-induced increase in OC-STAMP expression” value (murine BMSMCs [2]; LTB4/RANKL, ELP-004 100 nM) of the same compound?
A: no effect

Q: And the “changes in OC-STAMP mRNA expression” value (murine BMSMCs [2]; RANKL (100 ng/ml), ELP-004 100 nM)?
A: no significant changes

Q: And the “effect on DC-STAMP mRNA expression” value (murine BMSMCs [2]; RANKL (100 ng/ml), day 14, ELP-004 100 nM)?
A: Significant inhibition

Q: And the “effect on MMP9 expression” value (murine BMSMCs [2]; RANKL, day 14, ELP-004 100 nM)?
A: inhibited

Q: What about the “effect on DC-STAMP expression” value (murine BMSMCs [2]; TNFα/RANKL, ELP-004 100 nM) of the same compound?
A: abrogated

Q: What about the “effect on MMP9 expression” value (murine BMSMCs [2]; TNFα/RANKL, ELP-004 100 nM) of the same compound?
A: suppressed

Q: What about the “effect on OC-STAMP expression” value (murine BMSMCs [2]; TNFα/RANKL, ELP-004 100 nM) of the same compound?
A: abrogated

Q: What about the “effect on other osteoclast markers” value (murine BMSMCs [2]; TNFα/RANKL, ELP-004 100 nM) of the same compound?
A: no other osteoclast markers
